Assay results published in ChEMBL document CHEMBL3853331, “Preparation, Antiepileptic Activity, and Cardiovascular Safety of Dihydropyrazoles as Brain-Penetrant T-Type Calcium Channel Blockers” (J Med Chem, 2016).

How the values were obtained:
[1] = target: Voltage-dependent L-type calcium channel subunit alpha-1C (Homo sapiens, UniProt Q13936); test: Inhibition of recombinant […] calcium channel Cav1.2 (unknown origin) expressed in HEK293 cells assessed as inhibition of Kcl-induced calcium influx preincubated for 3 mins prior CaCl2 addition by Fluo-4-AM dye-based FLIPR assay; format: cell-based
Chain of Voltage-dependent L-type calcium channel subunit alpha-1C (Q13936 whole entry): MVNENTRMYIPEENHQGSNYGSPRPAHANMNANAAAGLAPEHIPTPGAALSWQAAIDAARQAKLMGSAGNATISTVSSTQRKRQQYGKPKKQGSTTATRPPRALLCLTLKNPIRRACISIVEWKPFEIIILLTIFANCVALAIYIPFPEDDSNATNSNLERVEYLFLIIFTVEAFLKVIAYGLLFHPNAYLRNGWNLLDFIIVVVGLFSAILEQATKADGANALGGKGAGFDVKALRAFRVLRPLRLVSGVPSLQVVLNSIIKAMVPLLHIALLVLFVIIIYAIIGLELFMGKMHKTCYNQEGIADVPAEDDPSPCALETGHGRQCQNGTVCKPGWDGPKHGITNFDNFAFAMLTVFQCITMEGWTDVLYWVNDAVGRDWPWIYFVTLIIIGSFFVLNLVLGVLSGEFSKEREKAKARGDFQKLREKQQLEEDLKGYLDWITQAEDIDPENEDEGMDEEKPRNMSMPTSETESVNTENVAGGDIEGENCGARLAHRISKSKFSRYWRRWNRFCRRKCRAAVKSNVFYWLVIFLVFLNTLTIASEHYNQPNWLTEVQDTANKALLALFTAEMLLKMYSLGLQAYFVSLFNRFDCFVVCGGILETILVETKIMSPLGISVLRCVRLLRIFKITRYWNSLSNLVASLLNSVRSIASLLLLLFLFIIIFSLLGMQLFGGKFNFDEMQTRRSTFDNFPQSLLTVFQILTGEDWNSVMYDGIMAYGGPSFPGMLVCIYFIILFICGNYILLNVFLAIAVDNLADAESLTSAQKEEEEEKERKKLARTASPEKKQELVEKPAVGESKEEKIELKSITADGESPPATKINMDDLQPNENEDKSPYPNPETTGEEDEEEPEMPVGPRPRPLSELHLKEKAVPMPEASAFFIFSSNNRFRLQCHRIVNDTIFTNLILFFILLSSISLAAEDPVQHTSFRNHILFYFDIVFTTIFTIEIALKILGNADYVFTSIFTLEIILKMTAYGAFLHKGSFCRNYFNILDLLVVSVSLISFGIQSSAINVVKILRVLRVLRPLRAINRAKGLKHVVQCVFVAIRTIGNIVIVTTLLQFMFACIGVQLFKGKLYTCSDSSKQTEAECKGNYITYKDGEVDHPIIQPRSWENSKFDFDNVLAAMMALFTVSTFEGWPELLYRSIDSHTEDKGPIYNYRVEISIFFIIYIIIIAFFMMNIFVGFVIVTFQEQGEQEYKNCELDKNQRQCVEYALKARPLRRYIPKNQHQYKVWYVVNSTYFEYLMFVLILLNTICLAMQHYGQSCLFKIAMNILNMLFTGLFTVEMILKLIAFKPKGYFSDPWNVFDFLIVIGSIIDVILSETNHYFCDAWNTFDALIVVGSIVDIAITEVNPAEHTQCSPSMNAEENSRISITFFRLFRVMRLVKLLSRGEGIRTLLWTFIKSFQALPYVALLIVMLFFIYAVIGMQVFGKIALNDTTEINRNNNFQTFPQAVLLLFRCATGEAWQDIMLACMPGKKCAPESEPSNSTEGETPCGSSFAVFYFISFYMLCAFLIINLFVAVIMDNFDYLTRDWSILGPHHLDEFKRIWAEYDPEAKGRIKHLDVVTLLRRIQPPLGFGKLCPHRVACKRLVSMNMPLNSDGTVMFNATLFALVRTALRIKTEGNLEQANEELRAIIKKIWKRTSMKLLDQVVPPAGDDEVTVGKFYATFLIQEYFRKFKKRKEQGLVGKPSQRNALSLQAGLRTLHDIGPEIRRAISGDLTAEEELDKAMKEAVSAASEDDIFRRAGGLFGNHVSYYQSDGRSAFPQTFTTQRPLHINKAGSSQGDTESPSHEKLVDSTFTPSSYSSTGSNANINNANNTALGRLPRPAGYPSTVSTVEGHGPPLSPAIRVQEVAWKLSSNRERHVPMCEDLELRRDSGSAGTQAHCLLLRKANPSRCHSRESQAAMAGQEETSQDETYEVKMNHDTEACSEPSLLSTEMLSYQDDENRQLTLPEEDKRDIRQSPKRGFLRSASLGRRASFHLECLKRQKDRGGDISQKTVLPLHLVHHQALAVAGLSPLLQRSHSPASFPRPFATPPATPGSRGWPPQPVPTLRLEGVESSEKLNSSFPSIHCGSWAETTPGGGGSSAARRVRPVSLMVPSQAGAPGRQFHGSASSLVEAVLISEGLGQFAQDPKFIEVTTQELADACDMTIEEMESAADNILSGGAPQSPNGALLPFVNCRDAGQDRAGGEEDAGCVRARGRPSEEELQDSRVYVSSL
Procedure, shortened: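 HEK293 cells stably expressing the channel, seeded overnight and loaded 1 h at 37°C with 3 µM Fluo-4-AM. Compounds given as a 3-fold dilution series from 10 µM to 0.05 nM and incubated 3 min. For T-type channels, dilutions in TEAC buffer and stimulation with 10 mM final CaCl2. For Cav1.2, dilutions in assay buffer and stimulation with 20 mM final KCl. IC50 from area under the fluorescence trace against vehicle; mean of at least two experiments.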

[2] = target: Voltage-dependent T-type calcium channel subunit alpha-1H (Homo sapiens, UniProt O95180); test: Inhibition of human T-type calcium channel Cav3.2 expressed in CHO cells assessed as inhibition of calcium tail current at -60 mV holding potential measured after 150 secs by QPatch assay; format: cell-based
Chain of Voltage-dependent T-type calcium channel subunit alpha-1H (O95180 whole entry): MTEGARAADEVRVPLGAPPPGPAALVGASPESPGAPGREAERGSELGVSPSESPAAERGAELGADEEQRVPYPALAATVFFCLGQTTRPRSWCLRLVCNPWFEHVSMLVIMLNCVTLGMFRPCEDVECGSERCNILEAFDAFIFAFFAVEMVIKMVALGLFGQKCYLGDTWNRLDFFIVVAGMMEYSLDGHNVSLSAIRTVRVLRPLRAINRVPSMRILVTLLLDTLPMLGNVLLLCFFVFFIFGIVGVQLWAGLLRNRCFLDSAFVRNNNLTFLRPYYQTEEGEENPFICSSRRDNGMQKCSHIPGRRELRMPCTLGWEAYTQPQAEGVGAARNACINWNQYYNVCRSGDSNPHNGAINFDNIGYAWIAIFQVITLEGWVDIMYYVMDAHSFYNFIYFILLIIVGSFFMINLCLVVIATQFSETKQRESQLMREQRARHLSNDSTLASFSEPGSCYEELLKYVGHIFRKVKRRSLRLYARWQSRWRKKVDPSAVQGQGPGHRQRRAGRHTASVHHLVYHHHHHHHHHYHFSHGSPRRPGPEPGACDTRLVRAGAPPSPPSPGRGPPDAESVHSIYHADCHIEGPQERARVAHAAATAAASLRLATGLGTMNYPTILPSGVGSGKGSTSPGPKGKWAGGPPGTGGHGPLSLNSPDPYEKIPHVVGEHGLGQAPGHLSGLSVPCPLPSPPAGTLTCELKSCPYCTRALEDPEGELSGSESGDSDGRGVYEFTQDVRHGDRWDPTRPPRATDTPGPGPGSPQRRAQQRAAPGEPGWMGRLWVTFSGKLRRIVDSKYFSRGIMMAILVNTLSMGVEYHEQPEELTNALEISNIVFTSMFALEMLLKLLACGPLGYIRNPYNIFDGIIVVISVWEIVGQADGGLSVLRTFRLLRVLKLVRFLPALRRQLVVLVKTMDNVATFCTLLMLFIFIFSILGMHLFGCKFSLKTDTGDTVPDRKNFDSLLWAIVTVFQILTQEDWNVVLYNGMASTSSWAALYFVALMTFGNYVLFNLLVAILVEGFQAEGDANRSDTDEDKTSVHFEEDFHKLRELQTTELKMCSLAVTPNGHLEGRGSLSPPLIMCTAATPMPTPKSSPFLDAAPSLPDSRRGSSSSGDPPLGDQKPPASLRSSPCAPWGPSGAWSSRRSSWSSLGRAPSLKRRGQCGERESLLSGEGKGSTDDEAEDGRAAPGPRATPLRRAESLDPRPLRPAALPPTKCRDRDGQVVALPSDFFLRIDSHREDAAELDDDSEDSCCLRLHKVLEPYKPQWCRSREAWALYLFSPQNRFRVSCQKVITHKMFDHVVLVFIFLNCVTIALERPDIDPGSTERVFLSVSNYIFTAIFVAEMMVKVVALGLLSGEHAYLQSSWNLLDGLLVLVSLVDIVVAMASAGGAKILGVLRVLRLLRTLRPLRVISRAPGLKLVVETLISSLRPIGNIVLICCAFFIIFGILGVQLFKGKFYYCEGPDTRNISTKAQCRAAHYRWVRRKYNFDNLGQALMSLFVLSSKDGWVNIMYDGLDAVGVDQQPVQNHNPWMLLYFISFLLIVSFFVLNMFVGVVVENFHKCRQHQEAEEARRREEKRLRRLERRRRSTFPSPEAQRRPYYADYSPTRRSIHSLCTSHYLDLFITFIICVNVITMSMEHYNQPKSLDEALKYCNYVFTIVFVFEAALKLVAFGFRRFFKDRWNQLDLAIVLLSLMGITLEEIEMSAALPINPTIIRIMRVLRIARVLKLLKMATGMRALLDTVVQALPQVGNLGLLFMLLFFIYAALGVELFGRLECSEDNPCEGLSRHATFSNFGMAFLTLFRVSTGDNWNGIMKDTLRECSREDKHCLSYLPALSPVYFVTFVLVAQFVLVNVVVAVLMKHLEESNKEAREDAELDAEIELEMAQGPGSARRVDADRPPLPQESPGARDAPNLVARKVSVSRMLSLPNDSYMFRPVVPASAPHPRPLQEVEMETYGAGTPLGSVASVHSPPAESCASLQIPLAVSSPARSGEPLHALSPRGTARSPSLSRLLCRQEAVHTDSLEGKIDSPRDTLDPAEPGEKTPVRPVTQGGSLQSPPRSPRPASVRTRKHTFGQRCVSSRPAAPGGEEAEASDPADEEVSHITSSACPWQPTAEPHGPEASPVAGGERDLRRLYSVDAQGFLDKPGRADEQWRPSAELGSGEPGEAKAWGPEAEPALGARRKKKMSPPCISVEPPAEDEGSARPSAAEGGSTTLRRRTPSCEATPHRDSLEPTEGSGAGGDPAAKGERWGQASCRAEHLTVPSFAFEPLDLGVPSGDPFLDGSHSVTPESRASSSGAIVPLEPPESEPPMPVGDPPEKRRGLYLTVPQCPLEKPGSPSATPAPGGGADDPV
Procedure, shortened: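 CHO cells stably expressing human Cav3.1, Cav3.2 or Cav3.3, automated QPatch recording. 3-ms depolarization to +20 mV from a holding potential of -90 or -60 mV. Ca2+ tail current measured at -60 mV. Cs-glutamate internal and TEA-Cl external solution with 5 mM Ca2+. Effect read 150 s after application.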

[3] = organism: Rattus norvegicus; test: Inhibition of Wistar rat brain potassium channel at 10 uM assessed as reduction in slow potassium current at -80 mV holding potential measured after 180 secs
Procedure, shortened: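 Cortical neurons from E18 Wistar rat embryos, cultured 9-15 days, recorded by manual patch clamp from a holding potential of -80 mV. K+ currents: one 50-ms step to 0 mV, fast as peak outward and slow as end-of-pulse current. Na+ currents: train of fifteen 10-ms steps to 0 mV, peak inward current read at the first and last pulses. Effects read at least 180 s after application.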

[4] = Cmax in Wistar rat plasma at 2 mg/kg, po administered 2 hrs after aminobenzotriazol-treatment; format: ADME, organism-based; design: dose 2 mg/kg, route oral
Procedure, shortened: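 Male Wistar rats dosed iv at 0.2 mg/kg or po at 2 mg/kg. In the inhibited arm, the broad CYP inhibitor aminobenzotriazol was given orally 2 h before dosing. Clearance, Vss and half-life derived from plasma concentrations after the iv dose; Cmax and Tmax from the po dose.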

[5] = Tmax in Wistar rat plasma at 2 mg/kg, po; format: ADME, organism-based
[6] = Plasma concentration in Wistar rat at 10 mg/kg, po measured after 1 hr; format: ADME, organism-based
[7] = Drug uptake in Wistar rat brain at 10 mg/kg, po measured after 1 hr; format: ADME, organism-based; details: read-out: Drug uptake
Procedure, shortened: (§1)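 Male Wistar rats given oral doses of 10, 30 or 100 mg/kg. Plasma, brain and CSF collected at 1 h, and at 3 h for the 10 mg/kg dose; compound concentrations measured in each.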

[8] = Drug uptake in Wistar rat CSF at 100 mg/kg, po measured after 1 hr; format: ADME, organism-based, Cerebrospinal fluid; details: read-out: Drug uptake; procedure, shortened: as §1
[9] = system: Rattus norvegicus; test: Cardiovascular toxicity in spontaneously hypertensive rat assessed as decrease in mean […] pressure at 100 mg/kg, po by telemetry method; format: organism-based; details: in vivo
Procedure, shortened: (§2)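 Conscious, freely moving male spontaneously hypertensive rats with telemetry recording MAP, HR and ECG. Single oral dose (5 ml/kg) given as a suspension in 0.5% w/v methylcellulose in water, in the morning during the sleep phase. Vehicle controls run in parallel, n = 8 per group.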

[10] = system: Rattus norvegicus; test: Cardiovascular toxicity in spontaneously hypertensive rat assessed as reduction in heart rate at 100 mg/kg, po; format: organism-based; details: in vivo; procedure, shortened: as §2

IC50 [2]: 0.22 µM
inhibition [3]: 3%
Cmax [4]: 150 nM
Tmax [5]: 15 min
concentration at 1 h [6]: 270 nM
concentration at 1 h [7]: 800 nM
concentration at 1 h [8]: 61 nM
Compound: O=C(Nc1ccc(F)cc1)N1N=C(c2ccncc2)CC1c1ccc(F)cc1 (stereo not given)
IC50 [1]: 6.4 µM
Activity [9]: 12 mmHg
Activity [10]: Toxic
